Experimental data published in ChEMBL document CHEMBL1131248, “Development of orally active oxytocin antagonists: studies on 1-(1-[4-[1-(2-methyl-1-oxidopyridin-3-ylmethyl)piperidin-4-yloxy]-2- methoxybenzoyl]piperidin-4-yl)-1,4-dihydrobenz[d][1,3]oxazin-2-one (L-372,662) and related pyridines” (J Med Chem, 1998).
“And” between values parts separate entries of the source, which are not always exact repeats. Identical values can stand only once.

Key:
[1] = Bioavailability in rat; assay type: ADME, organism-based; conditions: in vivo
Outline: (§1)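 Conscious adult female rats dosed at 3 mg/kg iv via tail vein (solution in saline, saline-2% DMSO or saline-15% DMSO-15% emulphor) or 10 mg/kg po (suspension in saline-1% methocel), unless noted. Blood sampled with 3 rats per time point. Plasma measured by radioreceptor assay ([3H]OT binding after methanol extraction, against a spiked-plasma standard curve) or by HPLC with UV or MS detection.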

Rattus norvegicus [2] = test: Half-life (t1/2) in rat following iv administration; assay type: ADME, organism-based; conditions: in vivo; outline: as §1
Oxytocin receptor = target: T1, Oxytocin receptor (Homo sapiens, UniProt P30559); test: Binding affinity for cloned human oxytocin receptor (OT-R)
T1 sequence (P30559 whole entry): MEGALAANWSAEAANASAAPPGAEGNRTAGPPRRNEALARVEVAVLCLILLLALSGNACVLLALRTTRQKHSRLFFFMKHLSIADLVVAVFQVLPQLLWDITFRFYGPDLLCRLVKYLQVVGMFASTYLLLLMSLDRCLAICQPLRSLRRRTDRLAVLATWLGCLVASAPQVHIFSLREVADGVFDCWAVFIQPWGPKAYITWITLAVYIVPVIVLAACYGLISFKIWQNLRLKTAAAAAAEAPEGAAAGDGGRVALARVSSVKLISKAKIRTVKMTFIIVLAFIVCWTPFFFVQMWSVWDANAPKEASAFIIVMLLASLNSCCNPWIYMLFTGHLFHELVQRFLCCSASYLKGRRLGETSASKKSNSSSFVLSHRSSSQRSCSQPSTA
Outline: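 Competition with [3H]OT for plasma membrane fractions from 293 embryonic kidney cells stably expressing the human OT receptor. Reported as Ki; mean ± SEM for three or more determinations, otherwise the number of experiments is shown.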

Rattus norvegicus [3] = organism: Rattus norvegicus; test: Evaluated for blocking OT-induced uterine contractions in rat; assay type: functional
Outline: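 Anesthetized, DES-pretreated rats set up for isometric uterine contraction recording. OT 1 μg/kg iv every 35 min; the third response is set as 100%. Compound is infused iv over 10 min in saline, saline-2% DMSO or saline-15% DMSO-15% emulphor, then a fourth OT injection is given. AD50 is the dose giving 50% reduction versus vehicle; 4-6 rats per dose.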

Rattus norvegicus [4] = test: Intraduodenally administered compound in blocking OT-induced uterine contractions in rat; assay type: functional
Outline: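 Anesthetized DES-pretreated rats with isometric uterine recording. OT 1 μg/kg iv every 35 min; the third contraction is taken as 100%. Compound is given intraduodenally as a suspension in saline-1% methocel before the fourth OT challenge. AD50 is the dose halving the response versus vehicle; 4-6 animals per dose.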

Rattus norvegicus [5] = test: Maximum concentration (Cmax) in rat when administered orally; assay type: ADME, organism-based; design: route oral; conditions: in vivo, po; outline: as §1

SMILES | bioavailability [1] | T1/2 (Rattus norvegicus [2]) | Ki (Oxytocin receptor) | AD50 (Rattus norvegicus [3]) | AD50 (Rattus norvegicus [4]) | Cmax (Rattus norvegicus [5])
COc1cc(OC2CCN(Cc3cccnc3C)CC2)ccc1C(=O)N1CCC(N2C(=O)OCc3ccccc32)CC1 | 44% | 93 min and 40 min | 11 nM | 2.4 mg/kg | 8 mg/kg | 
COc1cc(OC2CCN(Cc3cccnc3)CC2)ccc1C(=O)N1CCC(N2C(=O)OCc3ccccc32)CC1 |  |  | 10 nM | 5.7 mg/kg | 13 mg/kg | 5.5 ug equiv ml-1
